Screening results (PubChem BioAssay)
Rows were chosen to be rich in hits. Some 4.1% of all compounds tested hit in one or more screens of this group.
UPR XBP1 act: adaptive UPR (XBP1) activation. CHO-XBP1 luciferase reporter, IRE1-XBP1 UPR activation, luminescence; percent of tunicamycin response, DMSO as zero. activation, % at 20 µM. 0.33% of 330,000 active. AID 463104;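 active = versus positive control, 20 µM dose yields 30% or more activation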
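Material: CHO cell line with stable XBP1 luciferase reporter; buffer or medium: F12 medium containing 10% fetal bovine serum; compound: single point, 20 µM final compound, 1% DMSO; incubation: 6 h treatment, 37 °C; measured by: glow luminescence from Steady-Glo reagent; evaluation: activation, % of tunicamycin; control set: tunicamycin high, DMSO low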
Apaf1 inhib: inhibitors of human Apaf-1 apoptosome | O14727 | reconstituted apoptosome caspase-3 activity, DEVD-Rh110 fluorescence | inhibition, % at 20 µM | 0.71% of 330,000 active; active = inhibition of at least 40% at 20 µM
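Medium: Hepes buffer, pH 7.5 / System: biochemical Apaf-1 apoptosome reconstitution / Measured by: Rh110 fluorescence, excitation 480 nm, emission 540 nm / Times: compound with Apaf-1, dATP, procaspase-3 30 min, then 50 min reaction, room temperature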
CHOP UPR activ: apoptotic UPR (CHOP) activation; CHO-CHOP luciferase reporter, luminescence; percent of tunicamycin response over DMSO baseline; activation, % at 10 µM; 0.34% of 330,000 active; AID 449763;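 active = at 10 µM dose, activation of 40% or more, normalized to positive control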
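assay system = CHO CHOP reporter cells | amount = 500 CHO-CHOP cells per well | buffer or medium = F12 with 10% FBS | incubation = 16-18 h cell attachment, then 6 h compound exposure, 37 °C | detection = luminescence read with Steady-Glo | read-out = percent activation relative to tunicamycin control | controls = tunicamycin high control, DMSO low control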
Mdm2 MdmX PPI: disrupts the human Mdm2-MdmX interaction; SaOS-2 split-luciferase Mdm2/MdmX complementation, luminescence; O15151+Q00987; AID 485346; 3% of 330,000 active; inhibition, % at 8 µM;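 active = inhibition of at least 50% at 8 µM in the primary screen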
UBC13 inh: blocks human UBC13 polyubiquitin chain formation | P61088 | TR-FRET | inhibition, % at 20 µM | 0.47% of 330,000 active | AID 485273; in the data active = inhibition above about 45%, passing the limit was not always enough
Target sequence (P61088 whole entry, looked up): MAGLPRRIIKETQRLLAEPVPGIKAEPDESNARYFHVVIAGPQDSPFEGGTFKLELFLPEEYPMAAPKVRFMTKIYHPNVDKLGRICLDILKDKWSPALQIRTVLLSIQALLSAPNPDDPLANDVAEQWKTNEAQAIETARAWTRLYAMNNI
Apaf-1 inh conf: confirmation of Apaf-1 inhibitors; shares compounds with Apaf1 inhib; reconstituted apoptosome, caspase-3 DEVD-Rh110 fluorescence; inhibition, % at 20 µM; 25% of 1,800 active; AID 504614;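 active = mean inhibition of at least 40% at 20 µM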
Rh110 quench: counter-screen for Apaf-1 inhibitors: fluorescence interference | activation (fluorescence interference), % at 20 µM | AID 504615 | 1,800 tested, under 10 active | shares compounds with Apaf1 inhib | Rh110 fluorescence interference, quenched caspase reaction;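 active = signal rise of 40% or more at 20 µM, treated as a fluorescence artifact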
Apaf1 inh interf: shows fluorescence interference in the Apaf-1 inhibitor assay format; shares compounds with Apaf1 inhib; fluorescence interference counterscreen, Apaf-1 assay format; IC50, µM; 460 tested, under 10 active; call rule not given here
Large screens that a line does not name were inactive (follow-up assays come after a bar, where shown).

COc1cccc(Oc2ncnc(N)c2[N+](=O)[O-])c1	none
O=C1C(Nc2ccccc2)=C(N2CCCCC2)C(=O)c2ccccc21	Apaf1 inhib 93 | Apaf-1 inh conf 90 | Rh110 quench inactive | Apaf1 inh interf inactive
COc1cc(SC)ccc1C(=O)N1CCN(S(=O)(=O)/C=C/c2ccccc2)CC1	none
COc1ccc(CCNC(=O)C(=O)NCC2CCCN2S(=O)(=O)c2ccc(OC)cc2)cc1 (stereo unspecified)	Apaf1 inhib 61 | Apaf-1 inh conf inactive | Rh110 quench inactive
CCc1ccc(N/C(N)=N/c2nc(CSc3ccccn3)cc(=O)[nH]2)cc1	none
OCCCNCc1ccc(N(c2ccccc2)c2ccccc2)cc1	none
CCN1CCN(c2ccc(S(=O)(=O)N3CCOCC3)cc2NC(=O)CC(C)C)CC1	Apaf1 inhib 50 | Apaf-1 inh conf inactive | Rh110 quench inactive
Oc1ccc(C=Nc2cccc3ccccc23)c(O)c1	Apaf1 inhib 81 | Apaf-1 inh conf inactive | Rh110 quench inactive
CCC(=O)Nc1cccc(C(=O)/C=C/c2cccs2)c1	none
O=C1C(Cl)=C(NCc2cccnc2)C(=O)c2ccccc21	Apaf1 inhib 85 | Apaf-1 inh conf 65 | Rh110 quench inactive | Apaf1 inh interf inactive
COc1ccc(OC)c2c1C(=O)c1ccccc1C2=O	Apaf1 inhib 63 | Apaf-1 inh conf inactive | Rh110 quench inactive
CCN(CC(=O)Nc1cc(S(=O)(=O)N2CCOCC2)ccc1Cl)Cc1ccccc1	Apaf1 inhib 42 | Apaf-1 inh conf inactive | Rh110 quench inactive
Oc1ccccc1CNc1cccc2cccnc12	Apaf1 inhib 95 | Apaf-1 inh conf inactive | Rh110 quench inactive
COc1cc(C(=O)NC(C)c2ccc(-n3ccnc3)cc2)cc(OC)c1C (stereo unspecified)	Apaf1 inhib 41 | Apaf-1 inh conf inactive | Rh110 quench inactive
CCN(CC)CCCNC1=C(Cl)C(=O)c2ccccc2C1=O	Apaf1 inhib 50 | Apaf-1 inh conf 65 | Rh110 quench inactive | Apaf1 inh interf inactive
CCOc1ccc(OCCSc2ccc(S(=O)(=O)N3CCN(C)CC3)cn2)cc1	Apaf1 inhib 55 | Apaf-1 inh conf inactive | Rh110 quench inactive
COc1ccc(OC)c(S(=O)(=O)Oc2ccc(N)c3ccccc23)c1	Apaf1 inhib 69 | Apaf-1 inh conf inactive | Rh110 quench inactive
COc1ccc(C2/C(=C(/O)c3ccc4c(c3)CC(C)O4)C(=O)C(=O)N2CCCn2ccnc2)cc1 (stereo unspecified)	Apaf1 inhib 42 | Apaf-1 inh conf inactive | Rh110 quench inactive
COc1ccc(C(=O)NNC(=O)C(=O)Nc2cccc3ccccc23)cc1	none
C/C(=N\NC(=O)Cc1ccccc1)c1ccc(Cl)s1	none
COc1ccc2ccccc2c1C1CC(=O)N2CN(Cc3ccco3)CSC2=C1C#N (stereo unspecified)	Apaf1 inhib 52 | Apaf-1 inh conf inactive | Rh110 quench inactive
COc1ccc(N(C(=O)c2ccncc2)S(=O)(=O)c2ccccc2)cc1	none
CCOC(=O)C1CCCN(C(=O)c2cc(S(=O)(=O)N3CCCCC3)c[nH]2)C1 (stereo unspecified)	none
Cc1nc2sc3c(c2c(=O)n1N)CCC3	none
CC[C@H](C)C(=O)O[C@H]1CCC=C2C=C[C@H](C)[C@H](CC[C@@H]3C[C@@H](O)CC(=O)O3)[C@H]21	none
Cc1cc(Nc2nc3ccccc3nc2Cl)n(-c2ccccc2C)n1	none
O=C(CCCCC(=O)NNC(=O)COc1ccccc1)NNC(=O)COc1ccccc1	none
COc1ccc(NC(=O)NNc2cc(N3CCOCC3)nc(N3CCOCC3)n2)cc1	Apaf1 inhib 52 | Apaf-1 inh conf inactive | Rh110 quench inactive
[O-]/C(=C(\C(=S)Nc1cccc2ccccc12)[n+]1ccccc1)c1ccc(Cl)s1	Apaf1 inhib 47 | Apaf-1 inh conf inactive | Rh110 quench inactive
C[C@H](CO)N1C[C@H](C)[C@@H](CN(C)S(=O)(=O)c2ccccc2)Oc2ccc(NC(=O)C3CC3)cc2C1=O	none
COc1ccc(S(=O)(=O)Nc2ccccc2-c2nc3ccccc3[nH]c2=O)cc1	none
S=C(Nc1ccc(N2CCOCC2)cc1)Nc1ccc2nc(-c3ccco3)c(-c3ccco3)nc2c1	Apaf1 inhib 41 | Apaf-1 inh conf inactive | Rh110 quench inactive
N#Cc1ccc(C23CC4(C2)[C@H](CN(CC2CCCCC2)[C@@H]4c2ccccc2)C3c2ccccc2)cc1 (stereo partly specified)	none
O=c1cccccc1NCc1ccccc1	Apaf1 inhib 45 | Apaf-1 inh conf inactive | Rh110 quench inactive
CCN(C(=S)NC(=O)c1ccco1)c1cccc2ccccc12	Apaf1 inhib 82 | Apaf-1 inh conf inactive | Rh110 quench inactive
COc1ccc(-c2csc3nc(C(C)C)oc(=O)c23)cc1OC	none
CCC(=O)N(CC)C1=C(O)c2ccccc2C(=O)C1=O	Apaf1 inhib 55 | Apaf-1 inh conf inactive | Rh110 quench inactive
CC(C)OCCCNC1=C(Cl)C(=O)c2ccccc2C1=O	Apaf1 inhib 53 | Apaf-1 inh conf inactive | Rh110 quench inactive
Cc1cc2nc(-c3ccc(SCC(=O)NC(C)C)nc3)[nH]c2cc1C	none
CN(Cc1ccccc1)C(=O)c1ccc(NC(=O)C2=CSCCO2)cc1	none
O=C(C[C@H]1C[C@H](C(=O)N2CCOCC2)[C@@]2(CCC3CCCC3)c3[nH]c4cc(-c5ccco5)ccc4c3CCN2C1=O)NCCCn1ccnc1	Apaf1 inhib 62 (no result: UBC13 inh) | Apaf-1 inh conf inactive | Rh110 quench inactive
COC(=O)c1c(-c2ccc(OC)cc2)oc2ccccc12	none
CCCCN1CCNC[C@H]1Cc1ccc(O)cc1	none
Cc1cc(C(=O)CSc2nnc(-c3ccccc3)o2)c(C)n1CC1COc2ccccc2O1 (stereo unspecified)	none
O=C1C(NS(=O)(=O)c2cccs2)=C(N2CCN(c3cccc(Cl)c3)CC2)C(=O)c2ccccc21	Apaf1 inhib 58 | Apaf-1 inh conf inactive | Rh110 quench inactive
O=C(NNc1cc(N2CCOCC2)nc(N2CCOCC2)n1)c1ccc(Cl)cc1Cl	Apaf1 inhib 47 | Apaf-1 inh conf inactive | Rh110 quench inactive
O=C(OCc1ccc(F)cc1)c1ccc2c(c1)-c1ccccc1C2=O	none
N#C/C(=C\c1c(N2CCCCCC2)nc2ccccn2c1=O)C(=O)NC1CCS(=O)(=O)C1 (stereo unspecified)	none
COc1ccc2noc3c2c1C(=O)c1ccccc1-3	Apaf1 inhib 78 | Apaf-1 inh conf 44 | Rh110 quench inactive | Apaf1 inh interf 59
CCn1cc(C(=O)NCCCOC(C)C)c(=O)c2cc(S(=O)(=O)N3CCOCC3)ccc21	none
